The text below walks through data of ChEMBL document CHEMBL1268809, “Optimisation of 2-cyano-pyrimidine inhibitors of cathepsin K: improving selectivity over hERG” (Bioorg Med Chem Lett, 2010).

≈ marks a conversion by molar mass, not a printed value.

Data set [1] addresses T1, Cathepsin K (Homo sapiens, UniProt P43235).
T1 sequence (P43235 whole entry): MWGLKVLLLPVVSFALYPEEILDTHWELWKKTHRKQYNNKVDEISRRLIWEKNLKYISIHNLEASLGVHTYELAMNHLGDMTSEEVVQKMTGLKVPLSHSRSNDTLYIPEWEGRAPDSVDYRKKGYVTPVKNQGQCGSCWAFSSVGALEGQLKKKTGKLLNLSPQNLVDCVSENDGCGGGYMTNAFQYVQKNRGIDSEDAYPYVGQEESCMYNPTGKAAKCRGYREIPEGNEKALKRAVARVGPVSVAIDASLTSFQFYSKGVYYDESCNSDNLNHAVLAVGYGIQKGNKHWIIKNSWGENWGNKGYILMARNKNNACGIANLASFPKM
The data set is described as follows: Inhibition of human recombinant cathepsin K using Z-Phe-Arg-MCA substrate by fluorimetric assay.

Data set [2] has as its target Voltage-gated inwardly rectifying potassium channel KCNH2 (Homo sapiens, UniProt Q12809). As to the kind of experiment: Displacement of [3H] dofetilide from human ERG channel expressed in HEK293 cells. It counts as cell-based.
A short description of data set [3]: Half life in plasma. The format is ADME, cell-free.
The subject of data set [4] is Osteoclast. The data set is described as follows: Inhibition of bone resorption in rabbit osteoclasts. The format is functional, cell-based. To be noted: Oryctolagus cuniculus.
Data set [5] deals with Cathepsin B (Homo sapiens, UniProt P07858). The data set is described as follows: Inhibition of human recombinant cathepsin B.
The target of data set [6] is Cathepsin S (Homo sapiens, UniProt P25774). As to the kind of experiment: Inhibition of human recombinant cathepsin S.
Cathepsin S, sequence (P25774 whole entry): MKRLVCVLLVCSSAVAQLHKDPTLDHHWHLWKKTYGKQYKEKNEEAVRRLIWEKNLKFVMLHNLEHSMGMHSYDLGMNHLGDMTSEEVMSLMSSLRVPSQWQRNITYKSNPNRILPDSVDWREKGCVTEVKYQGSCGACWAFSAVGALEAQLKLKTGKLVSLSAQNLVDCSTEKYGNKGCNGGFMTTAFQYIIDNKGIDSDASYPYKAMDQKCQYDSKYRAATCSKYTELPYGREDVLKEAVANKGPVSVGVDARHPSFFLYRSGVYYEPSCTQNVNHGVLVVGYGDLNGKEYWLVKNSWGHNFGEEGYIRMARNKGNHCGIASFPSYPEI
Data set [7] has as its target Procathepsin L (Homo sapiens, UniProt P07711). The data set is described as follows: Inhibition of human recombinant cathepsin L.
Data set [8] can be described thus: Solubility in pH 7.4 PBS solution. The format is physicochemical.
The target of data set [9] is T2, Cytochrome P450 1A2 (Homo sapiens, UniProt P05177).
T2 sequence (P05177 whole entry): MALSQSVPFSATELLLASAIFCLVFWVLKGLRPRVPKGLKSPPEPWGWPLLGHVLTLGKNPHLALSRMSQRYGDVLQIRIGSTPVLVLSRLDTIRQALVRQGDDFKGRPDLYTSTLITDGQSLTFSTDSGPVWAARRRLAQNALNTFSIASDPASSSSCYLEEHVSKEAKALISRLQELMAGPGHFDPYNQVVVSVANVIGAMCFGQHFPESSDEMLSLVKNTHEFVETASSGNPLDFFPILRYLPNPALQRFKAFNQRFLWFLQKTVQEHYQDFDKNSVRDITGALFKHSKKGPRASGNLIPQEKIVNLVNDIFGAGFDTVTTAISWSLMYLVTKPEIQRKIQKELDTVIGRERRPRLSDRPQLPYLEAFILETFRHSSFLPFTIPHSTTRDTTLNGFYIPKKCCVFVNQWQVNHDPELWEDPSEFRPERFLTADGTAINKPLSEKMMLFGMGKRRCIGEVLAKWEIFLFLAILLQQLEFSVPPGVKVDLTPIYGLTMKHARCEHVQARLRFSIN
The data set is described as follows: Inhibition of CYP1A2. The format is ADME.

For data set [10], the target named is Cytochrome P450 2C9 (Homo sapiens, UniProt P11712). As to the kind of experiment: Inhibition of CYP2C9. It counts as ADME.
Cytochrome P450 2C9, sequence (P11712 whole entry): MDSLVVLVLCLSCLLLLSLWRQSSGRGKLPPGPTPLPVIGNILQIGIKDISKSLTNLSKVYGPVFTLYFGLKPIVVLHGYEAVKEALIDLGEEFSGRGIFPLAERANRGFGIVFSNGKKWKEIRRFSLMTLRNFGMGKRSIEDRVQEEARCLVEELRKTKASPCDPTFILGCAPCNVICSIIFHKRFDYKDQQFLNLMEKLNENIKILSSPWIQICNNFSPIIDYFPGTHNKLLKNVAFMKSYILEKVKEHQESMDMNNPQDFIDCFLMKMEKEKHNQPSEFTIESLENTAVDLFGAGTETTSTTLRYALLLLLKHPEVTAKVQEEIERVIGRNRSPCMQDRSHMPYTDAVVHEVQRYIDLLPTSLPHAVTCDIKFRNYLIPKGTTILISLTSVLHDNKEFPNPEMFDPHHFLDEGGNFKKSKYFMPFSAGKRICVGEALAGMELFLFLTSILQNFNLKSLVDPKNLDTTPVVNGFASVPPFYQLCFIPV
Data set [11] deals with Cytochrome P450 2C19 (Homo sapiens, UniProt P33261). The data set is described as follows: Inhibition of CYP2C19. The format is ADME.
Cytochrome P450 2C19, sequence (P33261 whole entry): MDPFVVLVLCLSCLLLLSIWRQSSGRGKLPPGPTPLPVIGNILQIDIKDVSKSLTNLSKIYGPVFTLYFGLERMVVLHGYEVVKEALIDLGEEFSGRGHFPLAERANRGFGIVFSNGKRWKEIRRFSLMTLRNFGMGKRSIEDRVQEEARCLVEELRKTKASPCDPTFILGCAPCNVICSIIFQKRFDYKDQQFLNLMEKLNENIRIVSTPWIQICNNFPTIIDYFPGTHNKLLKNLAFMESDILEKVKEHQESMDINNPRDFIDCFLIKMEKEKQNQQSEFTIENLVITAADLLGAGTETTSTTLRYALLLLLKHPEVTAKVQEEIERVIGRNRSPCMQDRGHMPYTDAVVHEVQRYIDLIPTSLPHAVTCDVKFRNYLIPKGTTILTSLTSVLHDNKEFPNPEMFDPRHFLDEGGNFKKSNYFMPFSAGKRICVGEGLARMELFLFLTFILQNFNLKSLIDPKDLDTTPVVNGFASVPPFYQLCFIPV
The target of data set [12] is Cytochrome P450 3A4 (Homo sapiens, UniProt P08684). The data set is described as follows: Inhibition of CYP3A4. It counts as ADME.
Cytochrome P450 3A4, sequence (P08684 whole entry): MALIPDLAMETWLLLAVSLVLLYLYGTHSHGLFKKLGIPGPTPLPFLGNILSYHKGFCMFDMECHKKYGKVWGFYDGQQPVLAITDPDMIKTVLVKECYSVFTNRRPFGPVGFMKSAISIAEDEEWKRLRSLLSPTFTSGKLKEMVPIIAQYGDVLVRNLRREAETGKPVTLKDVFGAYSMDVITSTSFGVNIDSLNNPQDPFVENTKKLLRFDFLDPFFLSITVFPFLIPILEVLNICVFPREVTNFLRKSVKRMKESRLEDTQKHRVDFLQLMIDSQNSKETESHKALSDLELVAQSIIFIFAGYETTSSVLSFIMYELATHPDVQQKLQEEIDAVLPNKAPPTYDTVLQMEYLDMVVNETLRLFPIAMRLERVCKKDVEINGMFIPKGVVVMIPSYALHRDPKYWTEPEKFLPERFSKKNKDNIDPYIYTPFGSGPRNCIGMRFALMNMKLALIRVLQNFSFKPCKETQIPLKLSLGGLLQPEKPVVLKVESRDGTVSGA
Data set [13] in a line: Oral bioavailability in Wistar rat at 10 mg/kg. The format is ADME, organism-based. To be noted: in vivo. In outline:
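Wistar rats were dosed iv at 2 mg/kg and po at 10 mg/kg. Oral bioavailability (F, %) was derived from the two routes.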

Data set [14] in a line: Oral bioavailability in Beagle dog at 1.96 mg/kg. To be noted: in vivo.
The nature of data set [15]: Oral bioavailability in cynomolgus monkey at 4.63 mg/kg. To be noted: in vivo.

Voltage-gated inwardly rectifying potassium channel KCNH2, sequence (Q12809 whole entry): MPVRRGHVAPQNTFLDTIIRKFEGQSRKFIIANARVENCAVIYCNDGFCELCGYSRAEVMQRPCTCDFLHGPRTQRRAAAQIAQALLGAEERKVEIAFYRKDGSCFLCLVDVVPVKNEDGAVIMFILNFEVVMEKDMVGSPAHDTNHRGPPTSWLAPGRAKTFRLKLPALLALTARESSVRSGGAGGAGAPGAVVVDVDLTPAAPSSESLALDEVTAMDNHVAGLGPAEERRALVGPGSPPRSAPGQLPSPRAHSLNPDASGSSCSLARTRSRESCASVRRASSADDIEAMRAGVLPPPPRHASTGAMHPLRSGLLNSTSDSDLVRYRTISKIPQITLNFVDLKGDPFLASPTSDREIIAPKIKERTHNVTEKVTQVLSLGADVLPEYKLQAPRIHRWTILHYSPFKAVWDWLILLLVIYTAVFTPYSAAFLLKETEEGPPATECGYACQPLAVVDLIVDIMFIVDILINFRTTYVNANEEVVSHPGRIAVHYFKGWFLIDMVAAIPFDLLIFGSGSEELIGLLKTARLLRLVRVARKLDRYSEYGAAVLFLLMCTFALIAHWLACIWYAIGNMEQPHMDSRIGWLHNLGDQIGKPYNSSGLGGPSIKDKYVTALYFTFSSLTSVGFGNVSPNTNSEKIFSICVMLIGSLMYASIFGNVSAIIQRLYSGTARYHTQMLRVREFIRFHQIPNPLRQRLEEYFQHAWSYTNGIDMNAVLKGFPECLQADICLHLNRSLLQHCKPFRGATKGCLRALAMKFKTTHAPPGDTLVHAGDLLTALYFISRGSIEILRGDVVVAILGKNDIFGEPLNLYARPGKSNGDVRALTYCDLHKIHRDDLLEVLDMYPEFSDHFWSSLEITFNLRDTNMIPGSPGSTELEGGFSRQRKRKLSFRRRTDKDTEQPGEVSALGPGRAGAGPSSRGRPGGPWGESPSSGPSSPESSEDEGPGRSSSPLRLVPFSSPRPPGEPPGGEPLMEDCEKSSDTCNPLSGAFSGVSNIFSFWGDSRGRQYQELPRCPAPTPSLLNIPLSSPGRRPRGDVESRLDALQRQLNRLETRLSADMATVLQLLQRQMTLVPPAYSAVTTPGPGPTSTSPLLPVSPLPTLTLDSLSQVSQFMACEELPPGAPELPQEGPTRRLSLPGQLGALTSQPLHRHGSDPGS
Procathepsin L, sequence (P07711 whole entry): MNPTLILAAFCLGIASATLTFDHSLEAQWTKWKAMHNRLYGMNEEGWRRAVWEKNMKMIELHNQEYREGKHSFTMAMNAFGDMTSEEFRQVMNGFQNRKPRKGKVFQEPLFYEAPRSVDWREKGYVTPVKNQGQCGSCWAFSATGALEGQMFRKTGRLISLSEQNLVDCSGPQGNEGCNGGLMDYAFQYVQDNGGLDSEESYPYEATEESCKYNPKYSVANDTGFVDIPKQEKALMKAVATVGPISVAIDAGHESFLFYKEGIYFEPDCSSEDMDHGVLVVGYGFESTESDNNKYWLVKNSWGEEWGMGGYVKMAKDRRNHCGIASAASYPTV

The IC50 is the midpoint of a concentration-inhibition curve. Consider `N#Cc1nc(CCCNc2ccccn2)cc(-c2cccc(C(F)(F)F)c2)n1`, for which the IC50 in [1] came out at 3 nM.
As to `CCC(CC)NC(=O)CCc1cc(-c2cccc(C(F)(F)F)c2)nc(C#N)n1`, in [1], the IC50 turned out to be 389 nM.
Take `CCCc1cc(-c2cc(C(F)(F)F)ccc2C(=O)N(C)C)nc(C#N)n1`: the IC50 in data set [1] came out at 427 nM.
As usually defined, the Ki is the equilibrium dissociation constant of an inhibitor or competing ligand from its target. In turn, `N#Cc1nc(CCC(=O)O)cc(-c2cccc(C(F)(F)F)c2)n1` yielded a Ki in data set [2] of over 10000 nM. In addition, the IC50 in [1] turned out to be 166 nM.
Usually half-life stands for the time needed for the level to fall by half in the phase considered. For `N#Cc1nc(CCCN2CCOC[C@H]2C(N)=O)cc(-c2cccc(C(F)(F)F)c2)n1`, in [2], the Ki is over 10000 nM. Besides, the IC50 in data set [1] came to 13 nM. This molecule registered a half-life in [3] of over 2.5 h.
With `N#Cc1nc(CCCNCc2nnn[nH]2)cc(-c2cccc(C(F)(F)F)c2)n1`, the Ki in [2] was over 10000 nM. Besides, the IC50 in [1] turned out to be 11 nM; in data set [4] it was 1640 nM.
Molecule `COCCNCCCc1cc(-c2cccc(C(F)(F)F)c2)nc(C#N)n1` returned a Ki in data set [2] of 560 nM. In addition, the IC50 in data set [1] was 10 nM.
`N#Cc1nc(CCCN2CCC(O)CC2)cc(-c2cccc(C(F)(F)F)c2)n1`: the inhibition constant (Ki) in [2] is 1120 nM.
In [2], `N#Cc1nc(CCCNC2(C(N)=O)CC2)cc(-c2cccc(C(F)(F)F)c2)n1` showed a Ki of 1580 nM.
Molecule `N#Cc1nc(CCCNCC(=O)O)cc(-c2cccc(C(F)(F)F)c2)n1` displayed a Ki in [2] of over 10000 nM.
As for `CN1CCN(CCCc2cc(-c3cccc(C(F)(F)F)c3)nc(C#N)n2)CC1`, the IC50 in data set [1] is 10 nM.
In turn, `CCCc1cc(-c2cc(C(=O)N(CCN(C)C)Cc3ccccc3)cc(C(F)(F)F)c2)nc(C#N)n1` displayed a Ki in data set [2] of 120 nM.
In the case of `N#Cc1nc(CCCNC2(C(N)=O)CCC2)cc(-c2cccc(C(F)(F)F)c2)n1`, the Ki in data set [2] is 2510 nM.
As for `N#Cc1nc(CCCNCC(N)=O)cc(-c2cccc(C(F)(F)F)c2)n1`, the inhibition constant (Ki) in [2] amounted to 3980 nM.
Turning to `CCCc1cc(-c2cc(C(=O)N(C)Cc3ccccc3)cc(C(F)(F)F)c2)nc(C#N)n1`, the IC50 in data set [1] came out at 9 nM.
As a reminder, the solubility is the dissolved amount per volume that the medium holds. By bioavailability is commonly meant dose-corrected exposure relative to a reference, in per cent. Turning to `CC(C)(NCCCc1cc(-c2cccc(C(F)(F)F)c2)nc(C#N)n1)C(N)=O`, the IC50 in data set [5] is 2510 nM; in data set [6], 16 nM; in data set [7] it was over 10000 nM; in data set [9], over 35000 nM; in [10], over 35000 nM; in data set [11], over 35000 nM. The molecule also yielded an IC50 in [12] of over 35000 nM. In data set [8], this molecule registered a solubility of 393 µg/mL (≈ 1000 µM). The figures for the bioavailability in [13], in [14] and in data set [15] were 29%, 29% and 57%, respectively.
`CNCCCc1cc(-c2cccc(C(F)(F)F)c2)nc(C#N)n1`: the IC50 in [1] amounted to 6 nM.
`N#Cc1nc(CCCNC2(C(N)=O)CCOCC2)cc(-c2cccc(C(F)(F)F)c2)n1` yielded a Ki in [2] of over 10000 nM. In [1], the IC50 was found to be 5 nM. The half-life in [3] was over 2.5 h.
In the case of `CCCc1cc(-c2cc(C(=O)N(C)CCN(C)C)cc(C(F)(F)F)c2)nc(C#N)n1`, in data set [2], the Ki stood at 710 nM.
In [2], `CCCc1cc(-c2cc(C(=O)N(C)C)cc(C(F)(F)F)c2)nc(C#N)n1` displayed a Ki of over 10000 nM.
With `N#Cc1nc(CCCN2CCOCC2)cc(-c2cccc(C(F)(F)F)c2)n1`, the affinity in data set [2], expressed as Ki, was 320 nM. For the same molecule, the IC50 in data set [1] came out at 9 nM.
`N#Cc1nc(CCCN2CCCCC2)cc(-c2cccc(C(F)(F)F)c2)n1`: in data set [2], the Ki was 160 nM. The molecule also had a solubility in [8] of 60 µg/mL (≈ 160 µM).
In data set [2], `N#Cc1nc(CCCNCC(F)(F)F)cc(-c2cccc(C(F)(F)F)c2)n1` yielded a Ki of 500 nM. Besides, in data set [1], the IC50 was found to be 30 nM.
